Experimental data reported in PubChem BioAssay.
Inconclusive results are not listed.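 How the source made its calls, unless noted: active means viability increase at or above a cutoff of the median across tested compounds plus 3 SD (cut at about 8.5% in these data, passing the limit was not always enough); inconclusive means some gains above the cutoff, reason not given; inactive means the rest.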

Assays:
[1] = S. cerevisiae growth inhibition in permissive medium (OD615), pilot counter-assay for S. cerevisiae lifespan shortening project, permissive growth control (AID 705;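 active means growth inhibition above 25% in both replicates, a cutoff set 3 SD above the mean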); details: OD615, 24 h, at 10 µM, active compounds read high
How it was run: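 System: engineered DeaD yeast; Medium: permissive raffinose/galactose medium; Compound dosing: 10 µM single dose, 0.25% DMSO; Incubation: 4 h cell pre-growth, 24 h exposure at 30 °C; Technique: OD at 615 nm; Evaluation: growth inhibition from lowered OD615 after 24 h.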

[2] = S. cerevisiae growth inhibition in restrictive medium, OD615, pilot screen, restrictive growth control, yeast lifespan reduction project (AID 706;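 active means growth inhibition above a set limit, 3 SD over mean compound inhibition, in both replicates, cut at about 43% in these data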;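 further: modified DeaD lifespan yeast strain shifted to restrictive glucose medium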); details: OD615, 48 h, at 10 µM, active compounds read high
How it was run: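 Material: modified S. cerevisiae; buffer or medium: CSMM-D glucose medium; doses: one concentration, 10 µM final, 0.25% DMSO; incubation: 48 h compound exposure at 30 °C; detection: optical density at 615 nm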

[3] = doxorubicin toxicity protection in MRP-1 cells – H69AR cells, CellTiter-Glo, duplicate, MRP-1 activator project, pilot screen (AID 807); details: H69AR viability with doxorubicin, CellTiter-Glo luminescence; at 10 µM; active compounds read high;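 further: compound pretreatment 18-22 h then 72 h combined with doxorubicin; 0% = doxorubicin alone and 100% = vehicle without doxorubicin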
[4] = viability of HCT116 without oncogenic beta-catenin – human colon tumor cells, pilot screen (AID 823;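 active means cell viability at or below a set limit in both duplicate runs, the limit being the all-compound median minus 4 SD, cut at about 23% in these data, passing the limit was not always enough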;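 further: 0% = wells killed by 20 µM Hyamine and 100% = untreated DMSO cell wells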); details: HCT116 beta-catenin knockout viability, CellTiter-Glo, 60 h; at 10 µM; active compounds read low
[5] = viability of PTEN-null HCT116 cells – cell-based, HCT116 clonal line, CellTiter-Glo, pilot screen (AID 824;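 active means viability at or below 27.92% in each of two runs, the all-compound median minus 4 SD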;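 further: 0% = 20 µM Hyamine control and 100% = vehicle cell control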); details: HCT116 PTEN-deleted viability, 60 h, at 10 µM, active compounds read low
[6] = RAM pathway blockade in budding yeast – dse1pr::URA3 reporter, 5-FOA selection, pilot screen (AID 869;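 active means inhibition over a set limit, the all-compound mean plus 3 SD, in both replicate runs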;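 further: 0% = DMSO wells with no growth and 100% = 10 µM 1-NA-PP1 with full growth; RAM network block rescues cells from 5-FOA so hits raise OD615 growth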); details: S. cerevisiae dse1pr::URA3 5-FOA growth, OD615, 2 d; at 10 µM; active compounds read high; strain carries analog-sensitive mutant Cbk1 kinase
[7] = RAM signaling pathway blockade in yeast – S. cerevisiae, Pdr1DBD-CYC8 efflux-inhibited sensitized strain, primary screen (AID 1298;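 active means RAM network inhibition above 8.4% in each of two replicates, 3 SD over the compound average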;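 further: 0% = DMSO untreated cells without growth and 100% = 10 µM 1-NA-PP1 full growth; higher means more yeast growth rescued from 5-FOA killing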); details: S. cerevisiae cbk1-as DSE1-URA3 strain, 5-FOA growth OD615, 2 d; at 50 µM; active compounds read high

CCN(CC)S(=O)(=O)c1ccc(NC2c3ccccc3C(=O)N2Cc2ccc3c(c2)OCO3)cc1 (stereo not drawn)
inactive: growth inhibition [1] 1.96% | growth inhibition [2] -8.94% | viability increase [3] -2.84% | viability [4] 92.9% | viability [5] 93% | inhibition [6] -0.09% | RAM network inhibition [7] 5.92%

O=c1oc(-c2cccs2)nc2sc3c(c12)CCCCC3
inactive: growth inhibition [1] -8.22% | growth inhibition [2] -6.44% | viability increase [3] 1.51% | viability [4] 89% | viability [5] 80.3% | inhibition [6] 1.86% | RAM network inhibition [7] 4.13%

COc1ccc(-n2nnc3c(=O)n(CC(=O)N4CCCCC4)cnc32)cc1
inactive: growth inhibition [1] -0.235% | growth inhibition [2] 4.3% | viability increase [3] -0.73% | viability [4] 96.1% | viability [5] 94.6% | inhibition [6] 0.975% | RAM network inhibition [7] -0.05%

COC(=O)CN(n1cnnc1)S(=O)(=O)c1ccccc1
inactive: growth inhibition [1] -9.75% | growth inhibition [2] -4.21% | viability increase [3] -0.13% | viability [4] 99% | viability [5] 96.9% | inhibition [6] 1.23% | RAM network inhibition [7] -0.62%

COc1ccc(C2C(C(=O)Nc3ccccc3OC)=C(C)Nc3ncnn32)cc1 (stereo not drawn)
inactive: growth inhibition [1] -18.5% | growth inhibition [2] 6.38% | viability increase [3] -3.68% | viability [4] 99.2% | viability [5] 94.4% | inhibition [6] 1.78% | RAM network inhibition [7] -2.3%

O=C(CN1CCOc2ccccc21)N1CCCC1
inactive: growth inhibition [1] -21.1% | growth inhibition [2] -8.8% | viability increase [3] -5.56% | viability [4] 100% | viability [5] 90.5% | inhibition [6] 0.98% | RAM network inhibition [7] 1.32%

OC(CN1C2=NCCCN2c2ccccc21)c1ccc(Cl)cc1 (stereo not drawn)
inactive: growth inhibition [1] -8.91% | growth inhibition [2] 2.81% | viability increase [3] -4.02% | viability [4] 73.8% | viability [5] 76.1% | inhibition [6] 1.26% | RAM network inhibition [7] 3.02%

c1ccc2c(c1)CCN(c1nc3ccccc3n3cnnc13)C2
inactive: growth inhibition [1] -1.93% | growth inhibition [2] 10.2% | viability increase [3] -8.63% | viability [4] 65.1% | viability [5] 68.9% | inhibition [6] 0.5% | RAM network inhibition [7] -0.31%

O=C(NCc1ccc(Cl)c(Cl)c1)c1cccnc1
inactive: growth inhibition [1] -7.96% | growth inhibition [2] 4.69% | viability increase [3] -1.74% | viability [4] 99% | viability [5] 90.9% | inhibition [6] 0.58% | RAM network inhibition [7] 3.32%

O=C(O)CCc1n[nH]c(=S)[nH]c1=O
inactive: growth inhibition [1] -5.76% | growth inhibition [2] -17.3% | viability increase [3] -1.6% | viability [4] 102% | viability [5] 106% | inhibition [6] 0.76% | RAM network inhibition [7] -0.69%

O=C(CC1SC(=Nc2ccccc2)N(CCCCO)C1=O)NCc1ccccc1 (stereo not drawn)
inactive: growth inhibition [1] -5.1% | growth inhibition [2] -5.89% | viability increase [3] -2.74% | viability [4] 89.5% | viability [5] 86.4% | inhibition [6] 0.065% | RAM network inhibition [7] 5.21%

COCCCNC(=O)COc1cc(C)c(Cl)c(C)c1
inactive: growth inhibition [1] -3.79% | growth inhibition [2] -2.48% | viability increase [3] -1.76% | viability [4] 95.5% | viability [5] 96.3% | inhibition [6] -0.185% | RAM network inhibition [7] 1.45%

COc1ccccc1NC(=O)Nc1ccc(Br)cn1
inactive: growth inhibition [1] -10.3% | growth inhibition [2] -15.5% | viability increase [3] -2.09% | viability [4] 92.6% | viability [5] 87.7% | inhibition [6] 2.98% | RAM network inhibition [7] 8.69%

O=C(COc1cc(=O)n2c(n1)SCCC2)c1ccccc1
inactive: growth inhibition [1] -6.77% | growth inhibition [2] -2.62% | viability increase [3] -1.08% | viability [4] 102% | viability [5] 92.7% | inhibition [6] 1.56% | RAM network inhibition [7] 1.89%

CCCOc1ccc(N2CC(C(=O)Nc3ccccc3OC)CC2=O)cc1 (stereo not drawn)
inactive: growth inhibition [1] -15.6% | growth inhibition [2] -6.16% | viability increase [3] 0.54% | viability [4] 105% | viability [5] 93.7% | inhibition [6] 0.11% | RAM network inhibition [7] 2.24%

O=C(Nc1ccccc1C(=O)N1CCN(Cc2ccccc2)CC1)c1ccccn1
inactive: growth inhibition [1] -4.94% | growth inhibition [2] -10.1% | viability increase [3] -2.39% | viability [4] 93.3% | viability [5] 96.2% | inhibition [6] -0.045% | RAM network inhibition [7] 6.33%

CCOC(=O)N1CCC(Nc2cc(C)nc3c(-c4ccccc4OC)c(C)nn23)CC1
inactive: growth inhibition [1] -2.85% | growth inhibition [2] -0.57% | viability increase [3] -6.98% | viability [4] 81.3% | viability [5] 67.8% | inhibition [6] 0.325% | RAM network inhibition [7] 4.72%

O=C(CN1CC(c2ccccc2)CC1=O)Nc1ccc2c(c1)OCO2 (stereo not drawn)
inactive: growth inhibition [1] -7.38% | growth inhibition [2] 0.29% | viability increase [3] -1.16% | viability [4] 98% | viability [5] 101% | inhibition [6] 0.205% | RAM network inhibition [7] 1.31%

CCn1cc(C(=O)NCC(=O)OC)c2cc(OC)c(OC)cc2c1=O
inactive: growth inhibition [1] -6.43% | growth inhibition [2] -18.9% | viability increase [3] 0.9% | viability [4] 105% | viability [5] 104% | inhibition [6] 0.59% | RAM network inhibition [7] 2.3%

C(=N\c1nc2ccccc2n1Cc1ccccc1)/c1cccs1
inactive: growth inhibition [1] -3.85% | growth inhibition [2] -3.94% | viability increase [3] -3.85% | viability [4] 88.7% | viability [5] 88.6% | inhibition [6] 1.94% | RAM network inhibition [7] 4.3%

c1ccc(COc2nsnc2N2CCOCC2)cc1
inactive: growth inhibition [1] 6.21% | growth inhibition [2] 13.8% | viability increase [3] -1.67% | viability [4] 107% | viability [5] 86.5% | inhibition [6] 0.145% | RAM network inhibition [7] 1.41%

O=C(NCC1CCCO1)c1nnc(Cc2ccc(F)cc2)o1 (stereo not drawn)
inactive: growth inhibition [1] -12.6% | growth inhibition [2] 10.5% | viability increase [3] -0.18% | viability [4] 98.4% | viability [5] 99.4% | inhibition [6] 0.085% | RAM network inhibition [7] 1.47%

O=C1N2CN(C(c3ccccc3)c3ccccc3)CN=C2SC1(CO)CO
inactive: growth inhibition [1] -9.07% | growth inhibition [2] -4.68% | viability increase [3] -2.69% | viability [4] 62.9% | viability [5] 74.8% | inhibition [6] 1.88% | RAM network inhibition [7] 1.39%

O=C1C(C=NCc2cccnc2)=C(O)c2ccccc21
inactive: growth inhibition [1] -6.25% | growth inhibition [2] -0.095% | viability increase [3] -2.11% | viability [4] 94.1% | viability [5] 93.4% | inhibition [6] 1.67% | RAM network inhibition [7] 2.36%
